Results on 48 variants are retold here after the RNAGym collection of RNA variant scans (doi:10.1002/anie.201605470).

First the molecules themselves.
B1: Osa-1-4 twister ribozyme (parent)
chain: CCGCCUAACACUGCCAAUGCCGGUCCCAAGCCCGGAUAAAAGUGGAGGGGGCGG

The series covers variants of B1. Description: self-cleavage, relative activity (ratio to wild type); higher = more cleavage; co-transcriptional. The method in brief: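 Values are relative activity: the fraction cleaved, normalised to wild type. A doped DNA template for a 54-nucleotide twister ribozyme from Oryza sativa had 97 % wild-type base and 1 % of each other base at the 48 positions downstream of the cleavage site. The RNA was transcribed in vitro for 2 h at 37 °C so that it could cleave itself co-transcriptionally, then sequenced deeply, with cleavage status scored from the presence or absence of upstream sequence in reads.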
On to CCGCCUAACACUGCCAAUGCCUGACCCAAGCCCGGAUAAAAGUGGAGGGGGCGG [G22U U24A], for which the self-cleavage stood at 0.13.

In the case of CCGCCUAACACUGCCAAUGCCUGGCCCAAGCCCGGAUAAAAGUGGAGGGGGCGG [G22U U24G], the self-cleavage amounted to 0.07.

With CCGCCUAACACUGCCAAUGCCUGCCCCAAGCCCGGAUAAAAGUGGAGGGGGCGG [G22U U24C], the self-cleavage was 0.06.

As to CCGCCUAACACUGCCAAUGCCUGUCCCAAGCCCGGAUAAAACUGGAGGGGGCGG [G22U G42C], the self-cleavage was found to be 0.07.

Consider CCGCCUAACACUGCCAAUGCCUGUCCCAAGCCCGGAUAAAAAUGGAGGGGGCGG [G22U G42A], for which the self-cleavage turned out to be 0.08.

CCGCCUAACACUGCCAAUGCCUGUCCCAAGCCCGGAUAAAAUUGGAGGGGGCGG [G22U G42U]: the self-cleavage came to 0.05.

Regarding CCGCCUAACACUGCCAAUGCCUGUCCCAAGCCCGGAUAAAAGUAGAGGGGGCGG [G22U G44A], the self-cleavage is 0.72.

With CCGCCUAACACUGCCAAUGCCUGUCCCAAGCCCGGAUAAAAGUUGAGGGGGCGG [G22U G44U], the self-cleavage was determined as 0.47.

Turning to CCGCCUAACACUGCCAAUGCCUGUCCCAAGCCCGGAUAAAAGUCGAGGGGGCGG [G22U G44C], the self-cleavage was 0.81.

In the case of CCGCCUAACACUGCCAAUGCCUGUCCCAAGCCCGUAUAAAAGUGGAGGGGGCGG [G22U G35U], the self-cleavage came out at 0.41.

On to CCGCCUAACACUGCCAAUGCCUGUCCCAAGCCCGCAUAAAAGUGGAGGGGGCGG [G22U G35C], for which the self-cleavage is 0.11.

As to CCGCCUAACACUGCCAAUGCCUGUCCCAAGCCCGAAUAAAAGUGGAGGGGGCGG [G22U G35A], the self-cleavage came to 0.36.

Take CCGCCUAACACUGCCAAUGCCCGUCCCAAGCCCGGAUAAAAGUGGAGGGGACGG [G22C G51A]: the self-cleavage came out at 0.04.

On to CCGCCUAACACUGCCAAUGCCCGUCCCAAGCCCGGAUAAAAGUGGAGGGGUCGG [G22C G51U], for which the self-cleavage was found to be 0.04.

As for CCGCCUAACACUGCCAAUGCCCGUCCCAAGCCCGGAUAAAAGUGGAGGGGCCGG [G22C G51C], the self-cleavage turned out to be 0.03.

Turning to CCGCCUAACACUGCCAAUGCCUGUCCCAAGCCCGGAUAAAAGUGGAGGGAGCGG [G22U G50A], the self-cleavage is 0.91.

In the case of CCGCCUAACACUGCCAAUGCCUGUCCCAAGCCCGGAUAAAAGUGGAGGGCGCGG [G22U G50C], the self-cleavage stood at 0.3.

In the case of CCGCCUAACACUGCCAAUGCCUGUCCCAAGCCCGGAUAAAAGUGGAGGGUGCGG [G22U G50U], the self-cleavage is 0.75.

As to CCGCCUAACACUGCCAAUGCCCGUCCCAAGCCCGGAGAAAAGUGGAGGGGGCGG [G22C U37G], the self-cleavage came to 0.17.

As to CCGCCUAACACUGCCAAUGCCCGUCCCAAGCCCGGAAAAAAGUGGAGGGGGCGG [G22C U37A], the self-cleavage came to 0.14.

As to CCGCCUAACACUGCCAAUGCCCGUCCCAAGCCCGGACAAAAGUGGAGGGGGCGG [G22C U37C], the self-cleavage was found to be 0.14.

Take CCGCCUAACACUGCCAAUGCCCGUCCCAAGCCCGGAUAAAAGCGGAGGGGGCGG [G22C U43C]: the self-cleavage turned out to be 0.03.

As for CCGCCUAACACUGCCAAUGCCCGUCCCAAGCCCGGAUAAAAGAGGAGGGGGCGG [G22C U43A], the self-cleavage turned out to be 0.04.

As for CCGCCUAACACUGCCAAUGCCCGUCCCAAGCCCGGAUAAAAGGGGAGGGGGCGG [G22C U43G], the self-cleavage stood at 0.04.

With CCGCCUAACACGGCCAAUGCCCGUCCCAAGCCCGGAUAAAAGUGGAGGGGGCGG [G22C U12G], the self-cleavage was determined as 0.03.

Turning to CCGCCUAACACCGCCAAUGCCCGUCCCAAGCCCGGAUAAAAGUGGAGGGGGCGG [G22C U12C], the self-cleavage came to 0.07.

Take CCGCCUAACACAGCCAAUGCCCGUCCCAAGCCCGGAUAAAAGUGGAGGGGGCGG [G22C U12A]: the self-cleavage was 0.05.

With CCGCCUAACACUGCCAAUGCCUGUCCCAAGCCCGGAUAAAAGUGGAGGGGGCUG [G22U G53U], the self-cleavage turned out to be 0.12.

For the variant CCGCCUAACACUGCCAAUGCCUGUCCCAAGCCCGGAUAAAAGUGGAGGGGGCCG [G22U G53C], the self-cleavage was determined as 0.05.

Consider CCGCCUAACACUGCCAAUGCCUGUCCCAAGCCCGGAUAAAAGUGGAGGGGGCAG [G22U G53A], for which the self-cleavage was 0.1.

With CCGCCUAACACUGCCAAUGCCUGUCCCAAGCCCGGAUAAAAGUGGAGGGGGCGA [G22U G54A], the self-cleavage worked out at 0.58.

In the case of CCGCCUAACACUGCCAAUGCCUGUCCCAAGCCCGGAUAAAAGUGGAGGGGGCGC [G22U G54C], the self-cleavage was 0.64.

In the case of CCGCCUAACACUGCCAAUGCCUGUCCCAAGCCCGGAUAAAAGUGGAGGGGGCGU [G22U G54U], the self-cleavage turned out to be 0.6.

As to CCGCCUAACACUGCCAAUGCCCGUCCCAAGCCCGGAUAAAAGUGGAGCGGGCGG [G22C G48C], the self-cleavage came to 0.02.

As to CCGCCUAACACUGCCAAUGCCCGUCCCAAGCCCGGAUAAAAGUGGAGUGGGCGG [G22C G48U], the self-cleavage is 0.02.

Consider CCGCCUAACACUGCCAAUGCCCGUCCCAAGCCCGGAUAAAAGUGGAGAGGGCGG [G22C G48A], for which the self-cleavage amounted to 0.02.

In the case of CCGCCUAACACUGCCAAUGCCGAUCCCAAGCCCGGAUAAAAGUGGAGGGGGCGG [G23A], the self-cleavage worked out at 0.8.

As to CCGCCUAACACUGCCAAUGCCCGUCCCAAGCCCGGAUAAAAGUGGAGGAGGCGG [G22C G49A], the self-cleavage turned out to be 0.03.

Consider CCGCCUAACACUGCCAAUGCCCGUCCCAAGCCCGGAUAAAAGUGGAGGCGGCGG [G22C G49C], for which the self-cleavage came to 0.03.

As to CCGCCUAACACUGCCAAUGCCCGUCCCAAGCCCGGAUAAAAGUGGAGGUGGCGG [G22C G49U], the self-cleavage was 0.03.

In the case of CCGCCUAACACUGCCAAUGCCUGUCCCAAGCCCGGACAAAAGUGGAGGGGGCGG [G22U U37C], the self-cleavage came out at 0.55.

For CCGCCUAACACUGCCAAUGCCUGUCCCAAGCCCGGAAAAAAGUGGAGGGGGCGG [G22U U37A], the self-cleavage amounted to 0.93.

On to CCGCCUAACACUGCCAAUGCCUGUCCCAAGCCCGGAGAAAAGUGGAGGGGGCGG [G22U U37G], for which the self-cleavage turned out to be 0.92.

On to CCGCCUAACACUGCCAAUGCCUGUCCCAAGCCCGGAUAAAAGUGUAGGGGGCGG [G22U G45U], for which the self-cleavage was determined as 0.06.

Turning to CCGCCUAACACUGCCAAUGCCUGUCCCAAGCCCGGAUAAAAGUGCAGGGGGCGG [G22U G45C], the self-cleavage came to 0.04.

Turning to CCGCCUAACACUGCCAAUGCCUGUCCCAAGCCCGGAUAAAAGUGAAGGGGGCGG [G22U G45A], the self-cleavage is 0.11.

As for CCGCCUAACACUGCCAAUGCCUGUCCCAAGCCCAGAUAAAAGUGGAGGGGGCGG [G22U G34A], the self-cleavage amounted to 0.19.

CCGCCUAACACUGCCAAUGCCUGUCCCAAGCCCUGAUAAAAGUGGAGGGGGCGG [G22U G34U]: the self-cleavage was 0.79.
